Test results taken from ChEMBL document CHEMBL1932999, “Increased susceptibility to resveratrol of Helicobacter pylori strains isolated from patients with gastric carcinoma” (2011).
Converted amounts (≈) assume the structure as drawn.

Legend:
Helicobacter pylori [1] = assay: Antibacterial activity against CagA-expressing Helicobacter pylori 10Kb isolated from gastric carcinoma patient after 48 hrs compound exposure followed by incubation on Columbia-blood agar plate for 3 to 5 days; format: functional
Outline: (§1)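 Compound dissolved in water with 4% DMSO, filter-sterilized, and serially twofold diluted in Brucella broth with 10% bovine fetal serum. Inoculum from 48 h microaerobic Brucella agar-BFS cultures, added at approximately 10^6 CFU/mL final. Broth incubated microaerobically at 37 °C for 24 or 48 h, then each dilution subcultured onto Columbia-blood agar. MBC is the lowest concentration with no growth on subculture. Triplicate; mean ± SD.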

Helicobacter pylori [2] = assay: Antibacterial activity against CagA-expressing Helicobacter pylori 17C7 isolated from gastric carcinoma patient after 48 hrs compound exposure followed by incubation on Columbia-blood agar plate for 3 to 5 days; format: functional; outline: as §1
Helicobacter pylori [3] = assay: Antibacterial activity against CagA-expressing Helicobacter pylori 18C7 isolated from gastric carcinoma patient after 48 hrs compound exposure followed by incubation on Columbia-blood agar plate for 3 to 5 days; format: functional; outline: as §1
Helicobacter pylori [4] = assay: Antibacterial activity against CagA-expressing Helicobacter pylori 4Cb isolated from gastric carcinoma patient after 48 hrs compound exposure followed by incubation on Columbia-blood agar plate for 3 to 5 days; format: functional; outline: as §1
Helicobacter pylori [5] = assay: Antibacterial activity against CagA-expressing Helicobacter pylori 3Cb isolated from gastric carcinoma patient after 48 hrs compound exposure followed by incubation on Columbia-blood agar plate for 3 to 5 days; format: functional; outline: as §1
Helicobacter pylori [6] = assay: Antibacterial activity against CagA-expressing Helicobacter pylori 1C1 isolated from gastric carcinoma patient after 48 hrs compound exposure followed by incubation on Columbia-blood agar plate for 3 to 5 days; format: functional; outline: as §1
Helicobacter pylori [7] = assay: Antibacterial activity against CagA-expressing Helicobacter pylori 2Ca isolated from gastric carcinoma patient after 48 hrs compound exposure followed by incubation on Columbia-blood agar plate for 3 to 5 days; format: functional; outline: as §1
Helicobacter pylori [8] = assay: Bactericidal activity against CagA-deficient Helicobacter pylori G50 isolated from chronic gastritis patient compound exposure followed by incubation on Columbia-blood agar plate for 3 to 5 days; format: functional, organism-based; settings: TDE = time-dependent effect
Outline: (§2)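 Broth microdilution MBC against clinical H. pylori isolates (cagA by PCR; stocks kept frozen in Columbia broth with 20% glycerol). Compound dissolved in water with 4% DMSO, filter-sterilized, double diluted in Brucella broth with 10% fetal bovine serum. Inoculum about 10^6 CFU/mL from 48 h microaerobic Brucella agar-BFS cultures. Plates held microaerobically at 37 °C for 24 and 48 h. Each well was then spotted onto Columbia-blood agar for 3-5 days. MBC is the lowest concentration giving no regrowth. Triplicate, mean ± SD.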

Helicobacter pylori [9] = assay: Bactericidal activity against CagA-deficient Helicobacter pylori G21b isolated from chronic gastritis patient compound exposure followed by incubation on Columbia-blood agar plate for 3 to 5 days; format: functional, organism-based; settings: TDE = time-dependent effect; outline: as §2
Helicobacter pylori [10] = assay: Bactericidal activity against CagA-deficient Helicobacter pylori G104 isolated from chronic gastritis patient compound exposure followed by incubation on Columbia-blood agar plate for 3 to 5 days; format: functional, organism-based; settings: TDE = time-dependent effect; outline: as §2
Helicobacter pylori [11] = assay: Bactericidal activity against CagA-deficient Helicobacter pylori Ba142 isolated from chronic gastritis patient compound exposure followed by incubation on Columbia-blood agar plate for 3 to 5 days; format: functional, organism-based; settings: TDE = time-dependent effect; outline: as §2
Helicobacter pylori [12] = assay: Bactericidal activity against CagA-deficient Helicobacter pylori NS23 isolated from chronic gastritis patient compound exposure followed by incubation on Columbia-blood agar plate for 3 to 5 days; format: functional, organism-based; settings: TDE = time-dependent effect; outline: as §2
Helicobacter pylori [13] = assay: Bactericidal activity against CagA-deficient Helicobacter pylori 328 KM isolated from chronic gastritis patient compound exposure followed by incubation on Columbia-blood agar plate for 3 to 5 days; format: functional, organism-based; settings: TDE = time-dependent effect; outline: as §2
Helicobacter pylori [14] = assay: Bactericidal activity against CagA-deficient Helicobacter pylori G12 isolated from chronic gastritis patient compound exposure followed by incubation on Columbia-blood agar plate for 3 to 5 days; format: functional, organism-based; settings: TDE = time-dependent effect; outline: as §2
Helicobacter pylori [15] = assay: Bactericidal activity against CagA-deficient Helicobacter pylori G204 isolated from chronic gastritis patient compound exposure followed by incubation on Columbia-blood agar plate for 3 to 5 days; format: functional, organism-based; settings: TDE = time-dependent effect; outline: as §2
Helicobacter pylori [16] = assay: Bactericidal activity against CagA-expressing Helicobacter pylori CCUG17874 isolated from chronic gastritis patient compound exposure followed by incubation on Columbia-blood agar plate for 3 to 5 days; format: functional, organism-based; settings: TDE = time-dependent effect; outline: as §2
Helicobacter pylori [17] = assay: Bactericidal activity against CagA-expressing Helicobacter pylori MDO21 isolated from chronic gastritis patient compound exposure followed by incubation on Columbia-blood agar plate for 3 to 5 days; format: functional, organism-based; settings: TDE = time-dependent effect; outline: as §2
Helicobacter pylori [18] = assay: Bactericidal activity against CagA-expressing Helicobacter pylori MD6 isolated from chronic gastritis patient compound exposure followed by incubation on Columbia-blood agar plate for 3 to 5 days; format: functional, organism-based; settings: TDE = time-dependent effect; outline: as §2
Helicobacter pylori [19] = assay: Bactericidal activity against CagA-expressing Helicobacter pylori 328 isolated from chronic gastritis patient compound exposure followed by incubation on Columbia-blood agar plate for 3 to 5 days; format: functional, organism-based; settings: TDE = time-dependent effect; outline: as §2
Helicobacter pylori [20] = assay: Bactericidal activity against CagA-expressing Helicobacter pylori G27 isolated from chronic gastritis patient compound exposure followed by incubation on Columbia-blood agar plate for 3 to 5 days; format: functional; settings: TDE = time-dependent effect; outline: as §2
Helicobacter pylori [21] = assay: Bactericidal activity against CagA-expressing Helicobacter pylori Ma01 isolated from chronic gastritis patient compound exposure followed by incubation on Columbia-blood agar plate for 3 to 5 days; format: functional, organism-based; settings: TDE = time-dependent effect; outline: as §2
Helicobacter pylori [22] = assay: Bactericidal activity against CagA-expressing Helicobacter pylori SI10 isolated from chronic gastritis patient compound exposure followed by incubation on Columbia-blood agar plate for 3 to 5 days; format: functional, organism-based; settings: TDE = time-dependent effect; outline: as §2
Helicobacter pylori [23] = assay: Bactericidal activity against CagA-expressing Helicobacter pylori G39 isolated from chronic gastritis patient compound exposure followed by incubation on Columbia-blood agar plate for 3 to 5 days; format: functional, organism-based; settings: TDE = time-dependent effect; outline: as §2
Helicobacter pylori [24] = assay: Bactericidal activity against CagA-expressing Helicobacter pylori G20 isolated from chronic gastritis patient compound exposure followed by incubation on Columbia-blood agar plate for 3 to 5 days; format: functional, organism-based; settings: TDE = time-dependent effect; outline: as §2
Helicobacter pylori [25] = assay: Antibacterial activity against CagA-expressing Helicobacter pylori 3Cb isolated from gastric carcinoma patient after 24 hrs compound exposure followed by incubation on Columbia-blood agar plate for 3 to 5 days; format: functional; outline: as §1
Helicobacter pylori [26] = assay: Antibacterial activity against CagA-expressing Helicobacter pylori 1C1 isolated from gastric carcinoma patient after 24 hrs compound exposure followed by incubation on Columbia-blood agar plate for 3 to 5 days; format: functional; outline: as §1
Helicobacter pylori [27] = assay: Antibacterial activity against CagA-expressing Helicobacter pylori 2Ca isolated from gastric carcinoma patient after 24 hrs compound exposure followed by incubation on Columbia-blood agar plate for 3 to 5 days; format: functional; outline: as §1
Helicobacter pylori [28] = assay: Antibacterial activity against CagA-deficient Helicobacter pylori G50 isolated from chronic gastritis patient after 48 hrs compound exposure followed by incubation on Columbia-blood agar plate for 3 to 5 days; format: functional; outline: as §1
Helicobacter pylori [29] = assay: Antibacterial activity against CagA-deficient Helicobacter pylori G21b isolated from chronic gastritis patient after 48 hrs compound exposure followed by incubation on Columbia-blood agar plate for 3 to 5 days; format: functional; outline: as §1
Helicobacter pylori [30] = assay: Antibacterial activity against CagA-deficient Helicobacter pylori G104 isolated from chronic gastritis patient after 48 hrs compound exposure followed by incubation on Columbia-blood agar plate for 3 to 5 days; format: functional; outline: as §1
Helicobacter pylori [31] = assay: Antibacterial activity against CagA-deficient Helicobacter pylori Ba142 isolated from chronic gastritis patient after 48 hrs compound exposure followed by incubation on Columbia-blood agar plate for 3 to 5 days; format: functional; outline: as §1
Helicobacter pylori [32] = assay: Antibacterial activity against CagA-deficient Helicobacter pylori NS23 isolated from chronic gastritis patient after 48 hrs compound exposure followed by incubation on Columbia-blood agar plate for 3 to 5 days; format: functional; outline: as §1
Helicobacter pylori [33] = assay: Antibacterial activity against CagA-deficient Helicobacter pylori 328 KM isolated from chronic gastritis patient after 48 hrs compound exposure followed by incubation on Columbia-blood agar plate for 3 to 5 days; format: functional; outline: as §1
Helicobacter pylori [34] = assay: Antibacterial activity against CagA-deficient Helicobacter pylori G12 isolated from chronic gastritis patient after 48 hrs compound exposure followed by incubation on Columbia-blood agar plate for 3 to 5 days; format: functional; outline: as §1

## Oc1ccc(/C=C/c2cc(O)cc(O)c2)cc1 [RESVERATROL]
Helicobacter pylori [1]
  MBC: 147 µg/mL (≈ 644 µM)
Helicobacter pylori [2]
  MBC: 37 µg/mL (≈ 162 µM)
Helicobacter pylori [3]
  MBC: 37 µg/mL (≈ 162 µM)
Helicobacter pylori [4]
  MBC: 147 µg/mL (≈ 644 µM)
Helicobacter pylori [5]
  MBC: 40 µg/mL (≈ 175 µM)
Helicobacter pylori [6]
  MBC: 80 µg/mL (≈ 350 µM)
Helicobacter pylori [7]
  MBC: 160 µg/mL (≈ 701 µM)
Helicobacter pylori [8]
  Activity: tde
Helicobacter pylori [9]
  Activity: tde
Helicobacter pylori [10]
  Activity: tde
Helicobacter pylori [11]
  Activity: tde
Helicobacter pylori [12]
  Activity: tde
Helicobacter pylori [13]
  Activity: tde
Helicobacter pylori [14]
  Activity: tde
Helicobacter pylori [15]
  Activity: tde
Helicobacter pylori [16]
  Activity: tde
Helicobacter pylori [17]
  Activity: tde
Helicobacter pylori [18]
  Activity: tde
Helicobacter pylori [19]
  Activity: tde
Helicobacter pylori [20]
  Activity: tde
Helicobacter pylori [21]
  Activity: tde
Helicobacter pylori [22]
  Activity: tde
Helicobacter pylori [23]
  Activity: tde
Helicobacter pylori [24]
  Activity: tde
Helicobacter pylori [25]
  MBC: 40 µg/mL (≈ 175 µM)
Helicobacter pylori [26]
  MBC: 80 µg/mL (≈ 350 µM)
Helicobacter pylori [27]
  MBC: 160 µg/mL (≈ 701 µM)
Helicobacter pylori [28]
  MBC: 295 µg/mL (≈ 1290 µM)
Helicobacter pylori [29]
  MBC: 295 µg/mL (≈ 1290 µM)
Helicobacter pylori [30]
  MBC: 295 µg/mL (≈ 1290 µM)
Helicobacter pylori [31]
  MBC: 295 µg/mL (≈ 1290 µM)
Helicobacter pylori [32]
  MBC: 147 µg/mL (≈ 644 µM)
Helicobacter pylori [33]
  MBC: 147 µg/mL (≈ 644 µM)
Helicobacter pylori [34]
  MBC: 324 µg/mL (≈ 1420 µM)
